In test [1] the test system is PC-9. The test can be described thus: Antiproliferative activity against human PC-9 cells assessed as inhibition of cell growth measured after 72 hrs by CCK-8 assay. The conditions noted are these: PC-9, 72 h. The test is classed as functional, cell-based. The method in brief: (§1)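 Cells seeded at 3000 cells/well in 96-well plates and treated with graded compound concentrations one day later for 72 h. CCK-8 was added for 1–4 h and absorbance read at 450 nm. Lung cancer lines were kept in RPMI 1640 with 10% fetal calf serum at 37 °C and 5% CO₂.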
For orientation: Tetrazolium dyes change colour on reduction, which living cells bring about.

Test [2] can be described thus: Antiproliferative activity against human PB1 cells assessed as inhibition of cell growth measured after 72 hrs by CCK-8 assay. Type of test: functional, cell-based. The conditions noted are these: PB1, 72 h. The gist of the method:
as §1

The subject of test [3] is NCI-H1975. In words: Antiproliferative activity against human NCI-H1975 cells assessed as inhibition of cell growth measured after 72 hrs by CCK-8 assay. The test is classed as functional, cell-based. The conditions noted are these: NCI-H1975, 72 h. The method in brief: as §1
The test system of test [4] is HEK-293T. The test can be described thus: Cytotoxicity against human HEK293T cells assessed as inhibition of cell growth measured after 72 hrs by CCK-8 assay. The test is classed as cell-based. The gist of the method: as §1
The test system of test [5] is BJ. The test can be described thus: Cytotoxicity against human BJ cells assessed as inhibition of cell growth measured after 72 hrs by CCK-8 assay. The test is classed as cell-based. The gist of the method:
as §1

Test [6] relates to HCC827. The test can be described thus: Antiproliferative activity against human HCC827 cells assessed as inhibition of cell growth measured after 72 hrs by CCK-8 assay. The test is classed as functional, cell-based. The conditions noted are these: HCC827, 72 h. The gist of the method:
as §1

For test [7], the system named is A549. The test can be described thus: Antiproliferative activity against human A549 cells assessed as inhibition of cell growth measured after 72 hrs by CCK-8 assay. Type of test: functional, cell-based. The conditions noted are these: A549, 72 h. The method in brief: as §1
The subject of test [8] is BaF3. The test can be described thus: Antiproliferative activity against mouse BaF3 cells assessed as inhibition of cell growth measured after 72 hrs by CCK-8 assay. The test is classed as functional, cell-based. The conditions noted are these: BaF3, 72 h. The gist of the method: as §1

What is called IC50 is the midpoint of a concentration-inhibition curve. `C=CC(=O)Nc1cc2c(Nc3ccc(F)c(Cl)c3)ncnc2cc1OCCCN1CCN(C(=O)CCCNc2cccc3c2C(=O)N(C2CCC(=O)NC2=O)C3=O)CC1` (stereo not drawn): the half-maximal inhibitory concentration (IC50) was 1.38 nM in test [1]; 146 nM in test [2]; 209 nM in test [3]; 14700 nM in test [4]; over 10000 nM in test [5].

Regarding `C=CC(=O)Nc1cc2c(Nc3ccc(F)c(Cl)c3)ncnc2cc1OCCCN1CCOCC1` [CANERTINIB], the half-inhibitory concentration (IC50) in test [1] came to 0.859 nM; in test [2] it was 70.2 nM; in test [3], 11.3 nM; in test [6], 0.378 nM; in test [7], 7160 nM; in test [8], 9.2 nM. The results for the half-maximal inhibitory concentration (IC50) in test [4] and in test [5] were 6000 nM and 5610 nM, respectively.

For the compound `C=CC(=O)Nc1cc2c(Nc3ccc(F)c(Cl)c3)ncnc2cc1OCCCN1CCN(C(=O)CNc2cccc3c2C(=O)N(C2CCC(=O)NC2=O)C3=O)CC1` (stereo not drawn), the half-maximal inhibitory concentration (IC50) in test [1] was 5 nM; in test [2], 190 nM; in test [3], 234 nM; in test [4] it was over 10000 nM; in test [5], over 10000 nM.

Regarding `C=CC(=O)Nc1cc2c(Nc3ccc(F)c(Cl)c3)ncnc2cc1OCCCN1CCN(C(=O)CCCCNc2cccc3c2C(=O)N(C2CCC(=O)NC2=O)C3=O)CC1` (stereo not drawn), the IC50 in test [1] is 0.452 nM; in test [2], 122 nM; in test [3] it was 35.4 nM; in test [4] it was over 10000 nM; in test [5], over 10000 nM.

As to `C=CC(=O)Nc1cc2c(Nc3ccc(F)c(Cl)c3)ncnc2cc1OCCCN1CCNCC1`, the half-maximal inhibitory concentration (IC50) amounted to 1.11 nM in test [1]; 33.4 nM in test [2]; 162 nM in test [3]; 21800 nM in test [4]; 2740 nM in test [5].

Consider `C=CC(=O)Nc1cc2c(Nc3ccc(F)c(Cl)c3)ncnc2cc1OCCCN1CCN(C(=O)CCNc2cccc3c2C(=O)N(C2CCC(=O)NC2=O)C3=O)CC1` (stereo not drawn), for which the IC50 was 0.977 nM in test [1]; 163 nM in test [2]; 110 nM in test [3]; over 10000 nM in test [4]; over 10000 nM in test [5].

The values above are taken from ChEMBL document CHEMBL4825665, “Effective degradation of EGFRL858R+T790M mutant proteins by CRBN-based PROTACs through both proteosome and autophagy/lysosome degradation systems” (Eur J Med Chem, 2021).
